Experimental data taken from ChEMBL document CHEMBL1687761.

How the values were obtained:
[1] = tested on: CC(=O)OCC1=C(C(=O)O)N2C(=O)[C@@H](NC(=O)Cc3cccs3)[C@H]2SC1; experiment: (§1) Ratio of Kcat to Km for Escherichia coli BL21(DE3) wild-type VIM-2 beta-lactamase by spectrophotometer
[2] = tested on: CO/N=C(\C(=O)N[C@@H]1C(=O)N2C(C(=O)O)=C(COC(C)=O)CS[C@H]12)c1csc(N)n1; experiment: as §1
[3] = tested on: CO/N=C(\C(=O)N[C@@H]1C(=O)N2C(C(=O)[O-])=C(C[N+]3(C)CCCC3)CS[C@H]12)c1csc(N)n1; experiment: as §1
[4] = tested on: C[C@@H](O)[C@H]1C(=O)N2C(C(=O)O)=C(SCCNC=N)C[C@H]12; experiment: as §1
[5] = tested on: CC(C)(O/N=C(\C(=O)N[C@@H]1C(=O)N2C(C(=O)[O-])=C(C[n+]3ccccc3)CS[C@H]12)c1csc(N)n1)C(=O)O; experiment: (§2) Activity of Escherichia coli BL21(DE3) wild-type VIM-2 beta-lactamase by spectrophotometer
[6] = tested on: CO/N=C(\C(=O)N[C@@H]1C(=O)N2C(C(=O)O)=C(COC(C)=O)CS[C@H]12)c1csc(N)n1; experiment: as §2
[7] = tested on: CO/N=C(\C(=O)N[C@@H]1C(=O)N2C(C(=O)[O-])=C(C[N+]3(C)CCCC3)CS[C@H]12)c1csc(N)n1; experiment: as §2
[8] = tested on: C[C@@H](O)[C@H]1C(=O)N2C(C(=O)O)=C(SCCNC=N)C[C@H]12; experiment: as §2
[9] = tested on: C[C@@H](O)[C@H]1C(=O)N2C(C(=O)O)=C(S[C@@H]3CN[C@H](C(=O)N(C)C)C3)[C@H](C)[C@H]12; experiment: as §2
[10] = tested on: CC(=O)OCC1=C(C(=O)O)N2C(=O)[C@@H](NC(=O)Cc3cccs3)[C@H]2SC1; experiment: (§3) Ratio of Kcat to Km for Escherichia coli XL1-Blue wild-type VIM-2 beta-lactamase by spectrophotometer
[11] = tested on: CO/N=C(\C(=O)N[C@@H]1C(=O)N2C(C(=O)O)=C(COC(C)=O)CS[C@H]12)c1csc(N)n1; experiment: as §3
[12] = tested on: CO/N=C(\C(=O)N[C@@H]1C(=O)N2C(C(=O)[O-])=C(C[N+]3(C)CCCC3)CS[C@H]12)c1csc(N)n1; experiment: as §3
[13] = tested on: CO[C@@]1(NC(=O)Cc2cccs2)C(=O)N2C(C(=O)O)=C(COC(N)=O)CS[C@@H]21; experiment: as §3
[14] = tested on: C[C@@H](O)[C@H]1C(=O)N2C(C(=O)O)=C(SCCNC=N)C[C@H]12; experiment: as §3
[15] = tested on: O=C(Cc1cccs1)N[C@@H]1C(=O)N2C(C(=O)O)=C(/C=C/c3ccc([N+](=O)[O-])cc3[N+](=O)[O-])CS[C@H]12; experiment: as §3
[16] = tested on: CC(C)(O/N=C(\C(=O)N[C@@H]1C(=O)N2C(C(=O)[O-])=C(C[n+]3ccccc3)CS[C@H]12)c1csc(N)n1)C(=O)O; experiment: (§4) Activity of Escherichia coli XL1-Blue wild-type VIM-2 beta-lactamase by spectrophotometer
[17] = tested on: CO/N=C(\C(=O)N[C@@H]1C(=O)N2C(C(=O)O)=C(COC(C)=O)CS[C@H]12)c1csc(N)n1; experiment: as §4
[18] = tested on: CO/N=C(\C(=O)N[C@@H]1C(=O)N2C(C(=O)[O-])=C(C[N+]3(C)CCCC3)CS[C@H]12)c1csc(N)n1; experiment: as §4
[19] = tested on: C[C@@H](O)[C@H]1C(=O)N2C(C(=O)O)=C(SCCNC=N)C[C@H]12; experiment: as §4
[20] = tested on: C[C@@H](O)[C@H]1C(=O)N2C(C(=O)O)=C(S[C@@H]3CN[C@H](C(=O)N(C)C)C3)[C@H](C)[C@H]12; experiment: as §4
Escherichia coli [21] = experiment: Ratio of Kcat to Km for Escherichia coli XL1-Blue VIM-2 A64W mutant beta-lactamase by spectrophotometer
Procedure, shortened: (§5)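 Mutant enzyme expressed in E. coli BL21(DE3) in autoinducing ZYP-5052 medium. Purified by anion exchange at pH 7.2, then high-resolution anion exchange at pH 9.2, plus gel filtration in 50 mM HEPES-50 μM ZnSO4 pH 7.5 where needed. Identity confirmed by tryptic peptide mass fingerprint. Steady-state kinetics on β-lactam substrates were run under the conditions used for wild-type VIM-2.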

Escherichia coli [22] = experiment: Ratio of Kcat to Km for Escherichia coli XL1-Blue wild-type IMP-1 beta-lactamase by spectrophotometer
Escherichia coli [23] = experiment: Activity of Escherichia coli XL1-Blue wild-type IMP-1 beta-lactamase by spectrophotometer
Escherichia coli [24] = experiment: Activity of Escherichia coli XL1-Blue VIM-2 A64W mutant beta-lactamase by spectrophotometer; procedure, shortened: as §5
[25] = tested on: CO/N=C(\C(=O)N[C@@H]1C(=O)N2C(C(=O)[O-])=C(C[N+]3(C)CCCC3)CS[C@H]12)c1csc(N)n1; experiment: (§6) Ratio of Kcat to Km for Escherichia coli BL21(DE3) VIM-2 W87A mutant beta-lactamase by spectrophotometer
[26] = tested on: C[C@@H](O)[C@H]1C(=O)N2C(C(=O)O)=C(SCCNC=N)C[C@H]12; experiment: as §6
[27] = tested on: CO/N=C(\C(=O)N[C@@H]1C(=O)N2C(C(=O)[O-])=C(C[N+]3(C)CCCC3)CS[C@H]12)c1csc(N)n1; experiment: (§7) Activity of Escherichia coli BL21(DE3) VIM-2 W87A mutant beta-lactamase by spectrophotometer
[28] = tested on: C[C@@H](O)[C@H]1C(=O)N2C(C(=O)O)=C(SCCNC=N)C[C@H]12; experiment: as §7
Escherichia coli [29] = experiment: Ratio of Kcat to Km for Escherichia coli XL1-Blue IMP-1 W64A mutant beta-lactamase by spectrophotometer
Escherichia coli [30] = experiment: Activity of Escherichia coli XL1-Blue IMP-1 W64A mutant beta-lactamase by spectrophotometer

Compound: Metallo-beta-lactamase (Escherichia coli) (from UniProt Q5U7L7)
- kcat/Km [1]: 1.2e+07 M⁻¹ s⁻¹
- kcat/Km [2]: 5.8e+06 M⁻¹ s⁻¹
- kcat/Km [3]: 100000 M⁻¹ s⁻¹
- kcat/Km [4]: 3.8e+06 M⁻¹ s⁻¹
- Km [5]: 72 µM
- Km [6]: 12 µM
- kcat [6]: 70 s⁻¹
- Km [7]: > 400 µM
- kcat [7]: > 40 s⁻¹
- Km [8]: 9 µM
- kcat [8]: 34 s⁻¹
- Km [9]: 2 µM
- kcat [9]: 5 s⁻¹
- kcat/Km [10]: 1.2e+07 M⁻¹ s⁻¹
- kcat/Km [11]: 5.8e+06 M⁻¹ s⁻¹
- kcat/Km [12]: 100000 M⁻¹ s⁻¹
- kcat/Km [13]: 1.2e+06 M⁻¹ s⁻¹
- kcat/Km [14]: 3.8e+06 M⁻¹ s⁻¹
- kcat/Km [15]: 4.3e+07 M⁻¹ s⁻¹
- Km [16]: 72 µM
- Km [17]: 12 µM
- kcat [17]: 70 s⁻¹
- Km [18]: > 400 µM
- kcat [18]: > 40 s⁻¹
- Km [19]: 9 µM
- kcat [19]: 34 s⁻¹
- Km [20]: 2 µM
- kcat [20]: 5 s⁻¹

Compound: CO/N=C(\C(=O)N[C@@H]1C(=O)N2C(C(=O)[O-])=C(C[N+]3(C)CCCC3)CS[C@H]12)c1csc(N)n1
- kcat/Km (Escherichia coli [21]): 120000 M⁻¹ s⁻¹
- kcat/Km (Escherichia coli [22]): 660000 M⁻¹ s⁻¹
- Km (Escherichia coli [23]): 11 µM
- kcat (Escherichia coli [23]): 7 s⁻¹
- Km (Escherichia coli [24]): > 400 µM
- kcat (Escherichia coli [24]): > 50 s⁻¹

Compound: Metallo-beta-lactamase (Escherichia coli) (from UniProt Q5U7L7) W87A
- kcat/Km [25]: 12000 M⁻¹ s⁻¹
- kcat/Km [26]: 5.4e+06 M⁻¹ s⁻¹
- Km [27]: > 350 µM
- kcat [27]: > 4.5 s⁻¹
- Km [28]: 22 µM
- kcat [28]: 119 s⁻¹

Compound: CC(C)(O/N=C(\C(=O)N[C@@H]1C(=O)N2C(C(=O)[O-])=C(C[n+]3ccccc3)CS[C@H]12)c1csc(N)n1)C(=O)O
- kcat/Km (Escherichia coli [21]): 18000 M⁻¹ s⁻¹
- kcat/Km (Escherichia coli [22]): 180000 M⁻¹ s⁻¹
- Km (Escherichia coli [23]): 44 µM
- kcat (Escherichia coli [23]): 8 s⁻¹
- Km (Escherichia coli [24]): 40 µM
- kcat (Escherichia coli [24]): 0.7 s⁻¹

Compound: O=C(Cc1cccs1)N[C@@H]1C(=O)N2C(C(=O)O)=C(/C=C/c3ccc([N+](=O)[O-])cc3[N+](=O)[O-])CS[C@H]12
- kcat/Km (Escherichia coli [29]): 4.3e+06 M⁻¹ s⁻¹
- kcat/Km (Escherichia coli [21]): 2.7e+07 M⁻¹ s⁻¹
- kcat/Km (Escherichia coli [22]): 1.4e+07 M⁻¹ s⁻¹
- Km (Escherichia coli [30]): 160 µM
- kcat (Escherichia coli [30]): 700 s⁻¹
- Km (Escherichia coli [23]): 8.2 µM
- kcat (Escherichia coli [23]): 130 s⁻¹
- Km (Escherichia coli [24]): 10 µM
- kcat (Escherichia coli [24]): 270 s⁻¹
